This note sets out measurements from ChEMBL document CHEMBL1152747, “Synthesis, SAR study and biological evaluation of novel pyrazolo[1,5-a]pyrimidin-7-yl phenyl amides as anti-proliferative agents” (Bioorg Med Chem, 2009).

Structures are written as SMILES. The source made the active and inactive calls. The rule behind the calls is not given here. Where only a bound is given, the exact number is not on record here.

The test system of one series is HCT-116. The experiment in a line: Antiproliferative activity against p21+/+ human HCT116 cells. It is filed as functional, cell-based.
Series [1] is described as follows: Antiproliferative activity against p21-/- human 80S14 cells. It is filed as functional, cell-based.
Series [2] is described as follows: Plasma concentration in mouse at 50 mg/kg, po after 4 hrs. Format: ADME, organism-based. On the set-up: dose 50 mg/kg, route oral. The method in brief:
(§1)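 Nude mice were dosed orally at 50 mg/kg. Blood was sampled at 1 and 4 h, and plasma levels were reported in […].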

The test system of series [3] is LoVo. The experiment in a line: Anticancer activity against human LoVo cells xenografted mouse at 30 mg/kg, po administered 20 days measured on day 21 relative to control. It is filed as functional. The method in brief: (§2)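 Female athymic nu/nu mice were given 1×10^7 LoVo cells SC in the flank. Cells were cultured in RPMI with 10% FBS. At 90–120 mg tumour mass (day zero), mice were randomised 5 per group. Tumour mass was calculated as (length×width²)/2 every 7 days and expressed as relative growth versus day zero, treated versus control. Student t-test was run on log relative growth, with significance at p≤0.05.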
In general terms: In xenograft studies the graft and the host belong to different species.

The nature of series [4]: Plasma concentration in mouse at 50 mg/kg, po after 1 hr. It is filed as ADME, organism-based. Also on record: dose 50 mg/kg, route oral. The method in brief: as §1
Another series has as its system HT-29. Put plainly: Antiproliferative activity against human HT-29 cells. Format: functional, cell-based.
Series [5] deals with LoVo. Put plainly: Antiproliferative activity against human LoVo cells. Format: functional, cell-based.
The subject of another series is DLD-1. The experiment in a line: Antiproliferative activity against human DLD1 cells. Format: functional, cell-based.
In series [6] the test system is LoVo. Put plainly: Anticancer activity against human LoVo cells xenografted mouse at 50 mg/kg, po administered 20 days measured on day 21 relative to control. Format: functional. The method in brief: as §2
Series [7] can be described thus: Induction of oligomerization of tubulin.
The nature of series [8]: Binding affinity to tubulin. The procedure, abridged: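 Binding was read by the fluorescence change of compound and tubulin tryptophan residues on binding, using unlabelled tubulin with intrinsic tryptophan fluorescence as reporter. KD was derived from this signal.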
In another series the test system is SW-620. The experiment in a line: Antiproliferative activity against human SW620 cells. Format: functional, cell-based.

One may read the IC50 as the point on the concentration scale where inhibition reaches its midpoint. As for `CC(C)(C)CCNc1cccc(-c2ccnc3c(C(=O)c4cccs4)cnn23)c1`, the IC50 with HCT-116 was determined as 4800 nM; in [1], 550 nM.
For `CC(C)CC(=O)Nc1cc(-c2ccnc3c(C(=O)c4cccs4)cnn23)ccc1Cl`, in that order: 8800 nM and 430 nM.
The molecule `CC(C)NC(=O)Nc1cccc(-c2ccnc3c(C(=O)c4cccs4)cnn23)c1` had an IC50 in series [1] of 89 nM.
As usually defined, the T/C is the ratio of treated to control. What is called Kd is a measure of binding affinity in units of concentration. A higher Kd goes with weaker binding. For `CC(C)CC(=O)Nc1cc(-c2ccnc3c(C(=O)c4cccs4)cnn23)ccc1F`, in [2], the concentration at 4 h turned out to be 40 ng/mL. Further, the T/C turned out to be 57% with LoVo [3] and 24% with LoVo [6]. In [4], this molecule yielded a concentration at 1 h of 110 ng/mL. In addition, the IC50 in the series on HT-29 worked out at 16 nM; in the series with LoVo [5] it was 15 nM; with DLD-1, 16 nM; in the series on HCT-116, 3200 nM; in series [1], 89 nM; with SW-620, 15 nM. For the same molecule, in [7], the outcome was inactive. This molecule gave a Kd in series [8] of 2500 nM.
For `CC(CC(=O)Nc1cc(-c2ccnc3c(C(=O)c4cccs4)cnn23)ccc1F)C(F)(F)F` (stereo unspecified), the IC50 with HCT-116 was determined as 2500 nM; in [1] it was 120 nM.
On to `CC(C)CC(=O)Nc1cccc(-c2ccnc3c(C(=O)c4cccs4)cnn23)c1`, for which the outcome in [7] was inactive. Binding in series [8] was characterised by a dissociation constant (Kd) of 4300 nM. The molecule also displayed an IC50 in series [1] of 140 nM.
For the molecule `C/C=C/CNc1cccc(-c2ccnc3c(C(=O)c4cccs4)cnn23)c1`, the IC50 with HCT-116 turned out to be 3800 nM; in series [1] it was 430 nM.
For `Cc1ccc(-c2ccnc3c(C(=O)c4cccs4)cnn23)cc1NC(=O)CC(C)C`, in that order: 9200 nM and 1000 nM.
The like results for `O=C(NC1CCCC1)c1cccc(-c2ccnc3c(C(=O)c4cccs4)cnn23)c1` were, in that order, 6800 nM and 390 nM.
For `CC(C)CC(=O)Nc1cc(-c2ccnc3c(C(=O)c4cccs4)cnn23)cs1`, in that order: above 20000 nM and 7800 nM.
In the case of `CC(C)OC(=O)Nc1cccc(-c2ccnc3c(C(=O)c4cccs4)cnn23)c1`, the IC50 in series [1] came to 51 nM.
For `CC(C)NC(=O)c1cccc(-c2ccnc3c(C(=O)c4cccs4)cnn23)c1`, the IC50 in the series with HCT-116 was above 13000 nM; in [1] it was 680 nM.
The like results for `COc1ccc(-c2ccnc3c(C(=O)c4cccs4)cnn23)cc1NC(=O)CC(C)C` were, in that order, 19000 nM and 6400 nM.
For `CC(C)NC(=O)Nc1cc(-c2ccnc3c(C(=O)c4cccs4)cnn23)ccc1F`, in series [2], the concentration at 4 h worked out at 8 ng/mL. Also, in series [4], the concentration at 1 h stood at 14 ng/mL. Besides, the IC50 in the series on HT-29 was determined as 17 nM; with LoVo [5], 11 nM; with DLD-1, 19 nM; in the series on HCT-116, 5300 nM; in series [1], 41 nM; with SW-620, 12 nM.
For the molecule `CC(C)CCNc1cccc(-c2ccnc3c(C(=O)c4cccs4)cnn23)c1`, the IC50 in the series on HT-29 was determined as 450 nM; with LoVo [5], 81 nM; in the series on DLD-1 it was 120 nM; in the series with HCT-116, 5700 nM; in series [1] it was 770 nM; with SW-620, 110 nM.
`CC(C)CC(=O)Nc1ccc(Cl)c(-c2ccnc3c(C(=O)c4cccs4)cnn23)c1`: the IC50 in the series on HCT-116 was determined as 20000 nM; in series [1], 2800 nM.
On to `CC(C)CC(=O)Nc1ccc(-c2ccnc3c(C(=O)c4cccs4)cnn23)s1`, for which the IC50 in the series with HT-29 is 670 nM; in the series with LoVo [5], 680 nM; with DLD-1, 620 nM; in the series with HCT-116, above 20000 nM; in [1], 2000 nM; in the series on SW-620 it was 760 nM.
Regarding `O=C(Nc1ccccc1)c1cccc(-c2ccnc3c(C(=O)c4cccs4)cnn23)c1`, the results for the IC50 (in the series with HCT-116; in series [1]) were 5100 nM and 310 nM, respectively.
Take `CC(C)CNC(=O)c1cccc(-c2ccnc3c(C(=O)c4cccs4)cnn23)c1`: the IC50 amounted to 150 nM with HT-29; 150 nM with LoVo [5]; 60 nM in the series on DLD-1; 5700 nM in the series on HCT-116; 400 nM in series [1]; 150 nM in the series on SW-620.
With `CC(C)CC(=O)Nc1cncc(-c2ccnc3c(C(=O)c4cccs4)cnn23)c1`, the IC50 is above 2600 nM in the series on HCT-116 and 7600 nM in [1].
The like results for `CC(C)(C)CC(=O)Nc1cc(-c2ccnc3c(C(=O)c4cccs4)cnn23)ccc1F` were, in that order, 3700 nM and 190 nM.
As to `CCCCNC(=O)c1cccc(-c2ccnc3c(C(=O)c4cccs4)cnn23)c1`, the half-maximal inhibitory concentration (IC50) was 5300 nM with HCT-116 and 340 nM in series [1].
